Assay results gathered from unrelated publications.
Compare with care: the assays were run in different laboratories.
Target: Activated CDC42 kinase 1 (TNK2, Homo sapiens, UniProt Q07912)

SMILES	read-out	mode	technique	concentration	measurement	result
Cn1cc(-c2cccc(N3CCc4c(sc5c4CC(C)(C)C5)C3=O)c2CO)cc(Nc2ccncn2)c1=O	enzyme activity	inhibitor	–	1 µM	inhibition	0%
Nc1ncc(-c2nc(N3CCOCC3)nc(N3CCOCC3)n2)c(C(F)F)n1	binding	–	competition with immobilised ligand	10 µM	remaining binding	85%
O=c1[nH]c2ccccc2n1C1CCN(Cc2ccc(-c3[nH]c4cc5ncnc5cc4nc3-c3ccccc3)cc2)CC1	cell-free assay	–	–	0.5 µM	remaining signal	92.3%
COc1cc(Nc2ncc(F)c(Nc3ccc4c(n3)NC(=O)C(C)(C)O4)n2)cc(OC)c1OC	binding	–	–	10 µM	inhibition	99%
CC(C)(C)c1cc(C=C(C#N)C#N)cc(Br)c1O	enzyme activity	inhibitor	–	0.5 µM	remaining activity	93.1%
Cn1cc(-c2cc(F)cc(N3CCn4c(cc5c4CCCC5)C3=O)c2CO)cc(Nc2ccc(N3CCN(C4COC4)CC3)cn2)c1=O	enzyme activity	inhibitor	–	0.1 µM	inhibition	1%
COc1ncccc1-c1cnn2ccc(N3CCN(C(=O)OC(C)C)CC3)nc12	binding	–	competition with immobilised ligand	1 µM	remaining binding	94%
COc1cc(Cl)c(C(=O)N[C@@H](CN[C@H]2CC[C@@H](N)CC2)Cc2ccc(C#N)cc2)cc1-c1ccc(CN[C@H](C)c2ccc(C)cc2)o1	enzyme activity	inhibitor	–	1 µM	remaining activity	107%
Cn1cncc1[C@](O)(COc1ccc(C#N)cc1-c1ccc(OC(F)(F)F)cc1)c1ccc(C#N)cc1	cell-free assay	–	competition with immobilised ligand	1 µM	remaining binding	100%
